Results reported in ChEMBL document CHEMBL3045240 (J Med Chem, 1987).

How the values were obtained:
[1] = system: Musca domestica; assay: Toxicity against SCR-susceptible Musca domestica (house fly) assessed as immobility compound administered by intrathoracic injection 2 hr after piperonyl butoxide treatment measured 4 hr post compound treatment; assay type: functional
How it was run: (§1)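 Houseflies first received 7.5 μg piperonyl butoxide in 0.5 μL acetone topically on the abdomen. After 2 h they were given the test compound by intrathoracic injection in 1 μL of 50% aqueous ethanol. Flies immobilised at 4 h were scored, and KD50 came from log dose–probit plots. Two independent experiments were run, each with 10 flies per dose and 1.5–2-fold dose spacing.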

[2] = Toxicity in ip dosed Mus musculus Swiss-Webster (mouse) assessed as mortality measured after 24 hr; assay type: organism-based; settings: in vivo
[3] = target: T1, Ryanodine receptor 1 (Oryctolagus cuniculus, UniProt P11716)
T1 sequence (P11716 whole entry): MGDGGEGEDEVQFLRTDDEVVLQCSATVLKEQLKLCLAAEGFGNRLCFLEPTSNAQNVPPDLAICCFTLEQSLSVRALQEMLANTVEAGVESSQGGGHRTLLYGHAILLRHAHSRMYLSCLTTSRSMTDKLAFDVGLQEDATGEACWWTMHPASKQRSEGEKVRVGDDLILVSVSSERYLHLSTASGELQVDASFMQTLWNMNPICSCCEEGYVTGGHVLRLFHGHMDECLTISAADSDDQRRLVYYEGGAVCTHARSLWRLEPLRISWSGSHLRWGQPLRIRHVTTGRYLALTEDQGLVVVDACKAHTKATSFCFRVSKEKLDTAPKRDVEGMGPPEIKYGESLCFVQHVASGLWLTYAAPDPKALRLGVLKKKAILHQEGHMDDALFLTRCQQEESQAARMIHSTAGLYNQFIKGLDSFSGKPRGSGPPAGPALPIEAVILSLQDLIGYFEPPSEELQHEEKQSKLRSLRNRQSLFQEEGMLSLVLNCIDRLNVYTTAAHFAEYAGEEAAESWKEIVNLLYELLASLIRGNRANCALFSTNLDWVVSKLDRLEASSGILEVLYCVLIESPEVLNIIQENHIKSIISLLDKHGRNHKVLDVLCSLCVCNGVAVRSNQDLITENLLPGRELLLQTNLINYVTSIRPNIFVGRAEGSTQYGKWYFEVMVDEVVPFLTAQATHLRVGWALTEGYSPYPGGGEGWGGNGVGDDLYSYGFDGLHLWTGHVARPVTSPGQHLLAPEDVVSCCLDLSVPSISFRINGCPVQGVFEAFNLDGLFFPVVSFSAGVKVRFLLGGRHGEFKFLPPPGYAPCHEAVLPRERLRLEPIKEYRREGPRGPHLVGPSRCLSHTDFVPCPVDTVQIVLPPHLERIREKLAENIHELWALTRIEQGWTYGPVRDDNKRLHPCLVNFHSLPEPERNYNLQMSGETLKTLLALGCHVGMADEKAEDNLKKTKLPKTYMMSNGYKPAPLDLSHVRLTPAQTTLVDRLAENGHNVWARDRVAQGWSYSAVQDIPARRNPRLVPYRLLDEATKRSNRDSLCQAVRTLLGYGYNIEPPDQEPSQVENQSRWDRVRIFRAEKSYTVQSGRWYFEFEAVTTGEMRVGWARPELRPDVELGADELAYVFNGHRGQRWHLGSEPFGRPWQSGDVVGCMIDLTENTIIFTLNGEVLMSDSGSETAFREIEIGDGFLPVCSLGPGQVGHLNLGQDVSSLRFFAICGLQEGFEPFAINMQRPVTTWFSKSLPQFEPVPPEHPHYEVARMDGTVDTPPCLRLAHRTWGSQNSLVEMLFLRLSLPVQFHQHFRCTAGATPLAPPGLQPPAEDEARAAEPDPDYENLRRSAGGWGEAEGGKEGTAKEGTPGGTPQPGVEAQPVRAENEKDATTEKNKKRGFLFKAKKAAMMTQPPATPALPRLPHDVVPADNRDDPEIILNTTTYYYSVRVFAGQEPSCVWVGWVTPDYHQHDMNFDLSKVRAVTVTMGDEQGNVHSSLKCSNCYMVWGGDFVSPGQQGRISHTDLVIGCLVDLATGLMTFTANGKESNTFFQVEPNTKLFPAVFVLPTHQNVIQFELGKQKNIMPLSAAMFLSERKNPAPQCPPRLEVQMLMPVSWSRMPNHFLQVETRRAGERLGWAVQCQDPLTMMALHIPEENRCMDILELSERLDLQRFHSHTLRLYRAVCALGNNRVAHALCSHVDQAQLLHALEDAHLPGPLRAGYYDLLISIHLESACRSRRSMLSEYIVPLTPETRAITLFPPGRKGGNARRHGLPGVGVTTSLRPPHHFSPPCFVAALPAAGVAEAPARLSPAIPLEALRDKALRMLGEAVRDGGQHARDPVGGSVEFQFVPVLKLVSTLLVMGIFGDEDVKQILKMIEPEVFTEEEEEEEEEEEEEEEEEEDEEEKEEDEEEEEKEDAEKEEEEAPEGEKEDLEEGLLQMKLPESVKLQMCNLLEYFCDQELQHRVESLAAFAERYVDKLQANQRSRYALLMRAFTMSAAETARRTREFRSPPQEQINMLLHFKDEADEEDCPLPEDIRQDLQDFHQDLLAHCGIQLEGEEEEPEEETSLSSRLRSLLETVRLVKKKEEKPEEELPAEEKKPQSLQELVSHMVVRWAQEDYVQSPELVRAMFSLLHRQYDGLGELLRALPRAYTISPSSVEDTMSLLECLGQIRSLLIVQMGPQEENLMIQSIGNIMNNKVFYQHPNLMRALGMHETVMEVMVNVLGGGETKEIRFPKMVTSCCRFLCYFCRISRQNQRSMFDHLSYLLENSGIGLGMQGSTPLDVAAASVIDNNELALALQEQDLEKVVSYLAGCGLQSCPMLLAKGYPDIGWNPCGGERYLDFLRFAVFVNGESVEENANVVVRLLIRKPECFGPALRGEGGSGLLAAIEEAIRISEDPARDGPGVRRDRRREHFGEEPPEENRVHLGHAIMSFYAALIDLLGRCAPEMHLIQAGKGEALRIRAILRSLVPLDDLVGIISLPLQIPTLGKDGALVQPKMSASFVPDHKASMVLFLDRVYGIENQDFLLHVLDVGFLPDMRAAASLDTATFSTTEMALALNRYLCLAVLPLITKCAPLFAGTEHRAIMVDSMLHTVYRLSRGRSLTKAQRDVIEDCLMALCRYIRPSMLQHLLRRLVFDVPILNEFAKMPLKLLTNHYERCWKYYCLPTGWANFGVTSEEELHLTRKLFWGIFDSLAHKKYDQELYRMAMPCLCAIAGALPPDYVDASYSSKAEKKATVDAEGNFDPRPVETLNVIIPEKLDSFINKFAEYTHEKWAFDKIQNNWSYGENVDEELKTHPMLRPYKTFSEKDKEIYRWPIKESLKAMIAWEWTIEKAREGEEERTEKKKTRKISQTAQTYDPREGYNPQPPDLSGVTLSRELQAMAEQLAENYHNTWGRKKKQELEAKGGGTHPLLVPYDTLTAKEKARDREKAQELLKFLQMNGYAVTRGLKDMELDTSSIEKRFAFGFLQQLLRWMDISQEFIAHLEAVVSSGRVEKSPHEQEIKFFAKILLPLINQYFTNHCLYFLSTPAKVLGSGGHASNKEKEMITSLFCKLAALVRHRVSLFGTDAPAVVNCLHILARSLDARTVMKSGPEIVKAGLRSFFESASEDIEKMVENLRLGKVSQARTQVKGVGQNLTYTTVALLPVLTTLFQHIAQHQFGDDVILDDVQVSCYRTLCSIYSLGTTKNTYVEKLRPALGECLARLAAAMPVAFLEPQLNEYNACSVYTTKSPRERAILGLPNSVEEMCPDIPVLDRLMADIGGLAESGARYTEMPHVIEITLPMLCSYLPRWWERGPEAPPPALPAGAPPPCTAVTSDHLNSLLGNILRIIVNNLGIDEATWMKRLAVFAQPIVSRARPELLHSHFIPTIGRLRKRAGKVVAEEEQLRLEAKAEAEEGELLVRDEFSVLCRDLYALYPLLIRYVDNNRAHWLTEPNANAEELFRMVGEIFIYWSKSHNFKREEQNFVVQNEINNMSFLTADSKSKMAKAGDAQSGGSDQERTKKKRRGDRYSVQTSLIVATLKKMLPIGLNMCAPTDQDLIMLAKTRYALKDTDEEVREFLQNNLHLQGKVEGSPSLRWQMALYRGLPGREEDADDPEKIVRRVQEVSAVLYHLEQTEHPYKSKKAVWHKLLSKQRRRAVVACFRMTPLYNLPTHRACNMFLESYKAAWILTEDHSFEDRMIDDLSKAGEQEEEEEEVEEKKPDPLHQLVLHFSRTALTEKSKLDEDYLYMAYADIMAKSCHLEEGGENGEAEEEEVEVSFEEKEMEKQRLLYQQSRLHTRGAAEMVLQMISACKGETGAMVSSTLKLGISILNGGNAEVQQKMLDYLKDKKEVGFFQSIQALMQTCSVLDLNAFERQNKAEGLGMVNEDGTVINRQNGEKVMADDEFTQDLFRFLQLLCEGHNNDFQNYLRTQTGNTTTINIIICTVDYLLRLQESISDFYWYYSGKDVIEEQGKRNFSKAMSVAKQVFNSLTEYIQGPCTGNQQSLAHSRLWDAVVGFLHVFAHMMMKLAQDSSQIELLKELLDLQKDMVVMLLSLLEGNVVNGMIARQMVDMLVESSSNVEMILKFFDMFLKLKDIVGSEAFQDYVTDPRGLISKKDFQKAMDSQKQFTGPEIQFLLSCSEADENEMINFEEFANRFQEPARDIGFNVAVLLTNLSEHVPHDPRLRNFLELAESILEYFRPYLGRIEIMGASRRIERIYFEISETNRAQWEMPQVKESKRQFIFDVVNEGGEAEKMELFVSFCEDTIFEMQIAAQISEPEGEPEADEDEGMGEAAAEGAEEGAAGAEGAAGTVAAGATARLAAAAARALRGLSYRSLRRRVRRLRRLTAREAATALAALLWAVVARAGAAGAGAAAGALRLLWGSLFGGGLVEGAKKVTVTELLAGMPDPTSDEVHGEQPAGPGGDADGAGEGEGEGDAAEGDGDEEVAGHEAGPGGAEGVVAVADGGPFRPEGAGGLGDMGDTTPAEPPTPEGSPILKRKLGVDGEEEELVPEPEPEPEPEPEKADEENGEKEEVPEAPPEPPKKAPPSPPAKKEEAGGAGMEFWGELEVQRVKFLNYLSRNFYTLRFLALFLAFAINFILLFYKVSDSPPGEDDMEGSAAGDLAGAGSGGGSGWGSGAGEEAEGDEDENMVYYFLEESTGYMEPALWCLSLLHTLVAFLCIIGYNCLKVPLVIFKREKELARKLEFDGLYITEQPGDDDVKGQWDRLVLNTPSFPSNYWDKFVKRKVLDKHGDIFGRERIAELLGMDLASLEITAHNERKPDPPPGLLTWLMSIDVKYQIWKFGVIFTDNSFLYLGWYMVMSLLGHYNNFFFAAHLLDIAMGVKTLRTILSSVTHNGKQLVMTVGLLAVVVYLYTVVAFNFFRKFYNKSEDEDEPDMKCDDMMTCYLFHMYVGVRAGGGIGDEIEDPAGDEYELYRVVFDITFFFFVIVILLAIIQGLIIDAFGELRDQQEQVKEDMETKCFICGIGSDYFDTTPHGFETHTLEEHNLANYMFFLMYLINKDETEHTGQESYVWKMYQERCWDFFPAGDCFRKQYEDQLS

[4] = system: Musca domestica; assay: Drug metabolism in SCR-susceptible Musca domestica (house fly) assessed as unidentified metabolite intermediate Rf in exctreta at 160 ug/g after 1 hr by TLC method; assay type: ADME, organism-based; settings: in vivo
How it was run: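 Excreta were extracted with MeOH, then run on TLC on 0.20-mm silica gel in 15% MeOH/CHCl3. Metabolites were detected by liquid scintillation counting.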

[5] = system: Musca domestica; assay: Drug metabolism in SCR-susceptible Musca domestica (house fly) assessed as unidentified metabolite intermediate Rf in exctreta at 160 ug/g after 4 hr by TLC method; assay type: ADME, organism-based; settings: in vivo
[6] = system: Musca domestica; assay: Toxicity against SCR-susceptible Musca domestica (house fly) assessed as immobility compound administered by intrathoracic injection measured 4 hr post compound treatment; assay type: functional
How it was run: (§2)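 Houseflies without piperonyl butoxide pretreatment received ryanoid by intrathoracic injection in 50% aqueous ethanol. Knockdown (immobility) was scored 4 h after treatment, and KD50 came from log dose–probit plots. Two independent experiments were run, each with 10 flies per dose and 1.5–2-fold dose spacing.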

[7] = system: Musca domestica; assay: Ratio of compound KD50 to ryanodine KD50 for SCR-susceptible Musca domestica (house fly) assessed as immobility compound administered by intrathoracic injection measured 4 hr post compound treatment; assay type: ADME, organism-based; settings: in vivo, other; how it was run: as §2
[8] = system: Mus musculus; assay: Ratio of compound LC50 to ryanodine LC50 for ip dosed Mus musculus Swiss-Webster (mouse) assessed as mortality measured after 24 hr; assay type: ADME, organism-based; settings: in vivo
[9] = system: Musca domestica; assay: Ratio of compound KD50 to ryanodine KD50 for SCR-susceptible Musca domestica (house fly) assessed as immobility compound administered by intrathoracic injection 2 hr after piperonyl butoxide treatment measured 4 hr post compound treatment; assay type: functional; how it was run: as §1
[10] = target: T1, Ryanodine receptor 1; assay: Ratio of compound IC50 to ryanodine IC50 for Ca2+-ryanodine receptor in Oryctolagus cuniculus (rabbit) skeletal muscle sarcoplasmic reticulum after 80 min by competitive inhibition assay; assay type: ADME
How it was run: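 Rabbit fast skeletal muscle heavy SR (terminal cisternae) receptor, solubilised with 1 M NaCl, 1 mg CHAPS/mg protein and 40 mM Tris/maleate pH 7.1. […] Incubation was 80 min at 37°C, then GF/C filtration. IC50 came from Hill regression.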

SMILES	KD50 [1] [µg/g]	LD50 at 24 h [2] [mg/kg]	IC50 [3] [nM]	other results
CO[C@@]12C[C@@]3(C)[C@@]4(O)CC[C@H](C)[C@@H](O)[C@]4(O1)[C@]1(O)[C@@]3(O)[C@H](OC(=O)c3cccn3C)[C@](O)(C(C)C)[C@]21C	>20	17	280	
CO[C@@]12C[C@@]3(C)[C@@]4(OC)CC[C@H](C)[C@@H](O)[C@]4(O1)[C@]1(O)[C@@]3(O)[C@H](OC(=O)c3cccn3C)[C@](O)(C(C)C)[C@]21C	12		1300	
CO[C@@]12C[C@@]3(C)[C@@]4(O)CC[C@H](C)[C@@H](O)[C@]4(O1)[C@]1(O)[C@@]3(OC)[C@H](OC(=O)c3cccn3C)[C@](O)(C(C)C)[C@]21C	>20	> 20	4500	
CC1=CC[C@]2(O)[C@]3(C)C[C@]4(O)O[C@@]2(C1=O)[C@]1(O)[C@@]3(O)[C@H](OC(=O)c2ccc[nH]2)[C@](O)(C(C)C)[C@@]14C		> 5	7300	
CO[C@@H]1[C@@H](C)CC[C@]2(O)[C@]3(C)C[C@]4(OC)O[C@]12[C@]1(O)[C@@]3(OC)[C@H](OC(=O)c2cccn2C)[C@](O)(C(C)C)[C@]41C	>20	> 20	> 10000	
CC(C)[C@@]1(O)[C@@H](OC(=O)c2ccc[nH]2)[C@@]2(O)[C@@]3(C)C[C@]4(O)O[C@@]5([C@H](O)[C@](O)(CO)CC[C@]35O)[C@@]2(O)[C@]14C [9,21-DIHYDROXYRYANODINE]	10		4900	
CC(C)[C@@]1(O)[C@@H](OC(=O)c2ccc[nH]2)[C@@]2(O)[C@@]3(C)C[C@]4(O)O[C@@]5([C@H](O)C6(CC[C@]35O)CO6)[C@@]2(O)[C@]14C (stereo not given in full) [9,21-EPOXYRYANODINE]	0.3	1.5	140	
CC(=O)O[C@@H]1[C@@H](C)CC[C@]2(O)[C@]3(C)C[C@]4(O)O[C@]12[C@]1(O)[C@@]3(O)[C@H](OC(=O)c2ccc[nH]2)[C@](O)(C(C)C)[C@@]14C [10-ACETYLRYANODINE]	0.5		140	
CC(C)[C@@]1(O)[C@@H](OC(=O)c2ccc[nH]2)[C@@]2(O)[C@@]3(C)C[C@]4(O)O[C@@]5(C(=O)[C@@H](C)CC[C@]35O)[C@@]2(O)[C@]14C [10-KETORYANODINE]	>20	0.55	100	
CC(CO)[C@@]1(O)[C@@H](OC(=O)c2ccc[nH]2)[C@@]2(O)[C@@]3(C)C[C@]4(O)O[C@@]5([C@H](O)[C@@H](C)CC[C@]35O)[C@@]2(O)[C@]14C (stereo not given in full) [18-HYDROXYRYANODINE]		0.9	88	
CC(C)[C@@]1(O)[C@@H](OC(=O)c2[nH]c(Br)c(Br)c2Br)[C@@]2(O)[C@@]3(C)C[C@]4(O)O[C@@]5([C@H](O)[C@@H](C)CC[C@]35O)[C@@]2(O)[C@]14C [24,25,26-TRIBROMORYANODINE]		> 20	> 10000	
CC1=C(C(C)C)[C@@H](OC(=O)c2ccc[nH]2)[C@@]2(O)[C@@]3(C)CC(=O)O[C@@]4([C@H](O)[C@@H](C)CC[C@]34O)[C@@]12O [ANHYDRORYANODINE]		> 20	> 10000	
C=C1CC[C@]2(O)[C@]3(C)C[C@]4(O)O[C@@]2([C@@H]1O)[C@]1(O)[C@@]3(O)[C@H](OC(=O)c2ccc[nH]2)[C@](O)(C(C)C)[C@@]14C [DEHYDRORYANODINE]	0.03	0.1	13	
C=C1CC[C@]2(O)[C@]3(C)C[C@]4(O)O[C@@]2([C@@H]1O)[C@]1(O)[C@@]3(O)[C@H](O)[C@](O)(C(C)C)[C@@]14C [DIDEHYDRORYANODOL]	0.36	> 20	10000	
CC(C)[C@@]1(O)[C@@H](OC(=O)c2ccc[nH]2)[C@@]2(O)[C@@]3(C)C[C@]4(O)O[C@@]5([C@H](O)[C@H](C)CC[C@]35O)[C@@]2(O)[C@]14C [EPIRYANODINE]		0.47		
CC(C)[C@@]1(O)[C@@H](OC(=O)c2cccn2Cc2ccccc2)[C@@]2(O)[C@@]3(C)C[C@]4(O)O[C@@]5([C@H](O)[C@@H](C)CC[C@]35O)[C@@]2(O)[C@]14C [N-BENZYLRYANODINE]		6.3	310	
CCCCn1cccc1C(=O)O[C@H]1[C@@]2(O)[C@@]3(C)C[C@]4(O)O[C@@]5([C@H](O)[C@@H](C)CC[C@]35O)[C@@]2(O)[C@]4(C)[C@@]1(O)C(C)C [N-BUTYLRYANODINE]			860	
CC(C)[C@@]1(O)[C@@H](OC(=O)c2cc[nH]c2)[C@@]2(O)[C@]3(C)C[C@@]4(O)O[C@@]5([C@H](O)[C@@H](C)CC[C@]35O)[C@@]2(O)[C@@]41C [RYANODINE]				Drug metabolism [4]: Active; Drug metabolism [5]: Active
CC(C)[C@@]1(O)[C@@H](OC(=O)c2ccc[nH]2)[C@@]2(O)[C@@]3(C)C[C@]4(O)O[C@@]5([C@H](O)[C@@H](C)CC[C@]35O)[C@@]2(O)[C@@]14C [RYANODINE]		0.1		
CC(C)[C@@]1(O)[C@@H](O)[C@@]2(O)[C@@]3(C)C[C@]4(O)O[C@@]5([C@H](O)[C@@H](C)CC[C@]35O)[C@@]2(O)[C@]14C [RYANODOL]	0.34	> 20	35000	KD50 [6]: 1.1 µg/g; Ratio [7]: 0.8; Ratio [8]: > 200; Ratio [9]: 3.6; Ratio IC50 [10]: 3500
